In brackets after ≈: the same amount, converted by molar mass. Activity calls are given as the source filed them. The calls are words filed in the database; no cut-off is given here.
Experiments:
Staphylococcus aureus [1] = test: Antimicrobial activity against methicillin-resistant Staphylococcus aureus CCARM 3634 incubated for 24 hrs by microtiter broth dilution method; type: functional; details: CCARM 3634, 24 h
Procedure, shortened: (§1)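 Two-fold serial dilutions of compound in DMSO were made in Mueller Hinton broth in 96-well microtiter plates, with 0.64% DMSO final. Each well was inoculated with an overnight bacterial culture at 5 × 10⁵ cfu/mL and incubated at 37 °C for 24 h. MIC was the lowest concentration showing no visible growth.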

Salmonella typhimurium = test: Antimicrobial activity against Salmonella typhimurium ATCC 14028 incubated for 24 hrs by microtiter broth dilution method; type: functional, organism-based; details: Salmonella enterica subsp. enterica serovar Typhimurium
Procedure, shortened: (§2)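 Two-fold serial dilutions of compounds in DMSO were added to Mueller Hinton broth in 96-well microtiter plates (final 0.64% DMSO). Wells were inoculated with overnight bacterial culture at 5 × 10⁵ cfu/mL and incubated at 37 °C for 24 h. The MIC was the lowest concentration with no visible growth.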

[2] = test system: Staphylococcus epidermidis; test: Antimicrobial activity against Staphylococcus epidermidis ATCC 12228 incubated for 24 hrs by microtiter broth dilution method; type: functional; procedure, shortened: as §2
Kocuria rhizophila = test: Antimicrobial activity against Kocuria rhizophila ATCC 9341 incubated for 24 hrs by microtiter broth dilution method; type: functional; procedure, shortened: as §2
Bacillus subtilis = test: Antimicrobial activity against Bacillus subtilis ATCC 6633 incubated for 24 hrs by microtiter broth dilution method; type: functional; procedure, shortened: as §2
Staphylococcus aureus [3] = test: Antimicrobial activity against Staphylococcus aureus ATCC 6538 incubated for 24 hrs by microtiter broth dilution method; type: functional; procedure, shortened: as §2
Staphylococcus aureus [4] = test: Antimicrobial activity against methicillin-sensitive Staphylococcus aureus CCARM 0204 incubated for 24 hrs by microtiter broth dilution method; type: functional; details: CCARM 0204, 24 h; procedure, shortened: as §1
Staphylococcus aureus [5] = test: Antimicrobial activity against methicillin-resistant Staphylococcus aureus CCARM 3635 incubated for 24 hrs by microtiter broth dilution method; type: functional; details: CCARM 3635, 24 h; procedure, shortened: as §1
Staphylococcus aureus [6] = test: Antimicrobial activity against methicillin-resistant Staphylococcus aureus CCARM 3089 incubated for 24 hrs by microtiter broth dilution method; type: functional; details: CCARM 3089, 24 h; procedure, shortened: as §1
Staphylococcus aureus [7] = test: Antimicrobial activity against methicillin-resistant Staphylococcus aureus CCARM 3090 incubated for 24 hrs by microtiter broth dilution method; type: functional; details: CCARM 3090, 24 h; procedure, shortened: as §1
Klebsiella pneumoniae = test: Antimicrobial activity against Klebsiella pneumoniae ATCC 4352 incubated for 24 hrs by microtiter broth dilution method; type: functional, organism-based; procedure, shortened: as §2
Staphylococcus aureus [8] = test: Antimicrobial activity against methicillin-sensitive Staphylococcus aureus CCARM 3640 incubated for 24 hrs by microtiter broth dilution method; type: functional; details: CCARM 3640, 24 h; procedure, shortened: as §1
Escherichia coli = test: Antimicrobial activity against Escherichia coli ATCC 11775 incubated for 24 hrs by microtiter broth dilution method; type: functional, organism-based; procedure, shortened: as §2
Staphylococcus aureus [9] = test: Antimicrobial activity against methicillin-sensitive Staphylococcus aureus CCARM 0027 incubated for 24 hrs by microtiter broth dilution method; type: functional; details: CCARM 0027, 24 h; procedure, shortened: as §1
Staphylococcus aureus [10] = test: Antimicrobial activity against methicillin-sensitive Staphylococcus aureus CCARM 0205 incubated for 24 hrs by microtiter broth dilution method; type: functional; details: CCARM 0205, 24 h; procedure, shortened: as §1

Molecule | MIC (Staphylococcus aureus [1]) | MIC (Salmonella typhimurium) | MIC ([2]; ATCC 12228, 24 h) | MIC (Kocuria rhizophila; ATCC 9341, 24 h) | MIC (Bacillus subtilis; ATCC 6633, 24 h) | MIC (Staphylococcus aureus [3]; ATCC 6538, 24 h) | MIC (Staphylococcus aureus [4]) | MIC (Staphylococcus aureus [5]) | MIC (Staphylococcus aureus [6]) | MIC (Staphylococcus aureus [7]) | MIC (Klebsiella pneumoniae) | MIC (Staphylococcus aureus [8]) | MIC (Escherichia coli) | MIC (Staphylococcus aureus [9]) | MIC (Staphylococcus aureus [10]) | MIC [2] | MIC (Kocuria rhizophila) | MIC (Bacillus subtilis) | MIC (Staphylococcus aureus [3])
COc1ccc(C=C2OC(=O)C=C2c2ccc(O)c(Br)c2)cc1 | > 32 µg/mL | inactive | 25 µg/mL (≈ 67 µM) | 3.1 µg/mL (≈ 8.31 µM) | 50 µg/mL (≈ 134 µM) | > 50 µg/mL | > 32 µg/mL | > 32 µg/mL | > 32 µg/mL | > 32 µg/mL | inactive | > 32 µg/mL | inactive | > 32 µg/mL | > 32 µg/mL |  |  |  | 
CCCCCCCCCC(=O)N[C@@H](Cc1c[nH]c2ccccc12)C(=O)N[C@H](CC(N)=O)C(=O)N[C@@H](CC(=O)O)C(=O)N[C@@H]1C(=O)NCC(=O)N[C@@H](CCCN)C(=O)N[C@@H](CC(=O)O)C(=O)N[C@H](C)C(=O)N[C@@H](CC(=O)O)C(=O)NCC(=O)N[C@H](CO)C(=O)N[C@@H]([C@H](C)CC(=O)O)C(=O)N[C@@H](CC(=O)c2ccccc2N)C(=O)O[C@@H]1C | > 32 µg/mL |  |  |  |  |  | 4 µg/mL (≈ 2.47 µM) | > 32 µg/mL | > 32 µg/mL | > 32 µg/mL |  | 16 µg/mL (≈ 9.87 µM) |  | 16 µg/mL (≈ 9.87 µM) | 2 µg/mL (≈ 1.23 µM) |  |  |  | 
O=C1O/C(=C\c2cc(Br)c(O)c(Br)c2)C(c2cc(Br)c(O)c(Br)c2)=C1C(=O)c1cc(Br)c(O)c(Br)c1 [CADIOLIDE B] | 1 µg/mL (≈ 1.14 µM) | inactive | 3.1 µg/mL (≈ 3.55 µM) | 3.1 µg/mL (≈ 3.55 µM) | 3.1 µg/mL (≈ 3.55 µM) | 3.1 µg/mL (≈ 3.55 µM) | 1 µg/mL (≈ 1.14 µM) | 0.5 µg/mL (≈ 0.572 µM) | 1 µg/mL (≈ 1.14 µM) | 1 µg/mL (≈ 1.14 µM) | inactive | 1 µg/mL (≈ 1.14 µM) | inactive | 2 µg/mL (≈ 2.29 µM) | 2 µg/mL (≈ 2.29 µM) |  |  |  | 
O=C1O/C(=C\c2ccc(O)c(Br)c2)C(c2ccc(O)c(Br)c2)=C1C(=O)c1cc(Br)c(O)c(Br)c1 [CADIOLIDE C] | 0.5 µg/mL (≈ 0.698 µM) | inactive | 0.4 µg/mL (≈ 0.559 µM) | 0.2 µg/mL (≈ 0.279 µM) | 3.1 µg/mL (≈ 4.33 µM) | 0.4 µg/mL (≈ 0.559 µM) | 0.25 µg/mL (≈ 0.349 µM) | < 0.13 µg/mL | 0.5 µg/mL (≈ 0.698 µM) | 0.25 µg/mL (≈ 0.349 µM) | inactive | < 0.13 µg/mL | inactive | 0.5 µg/mL (≈ 0.698 µM) | 0.25 µg/mL (≈ 0.349 µM) |  |  |  | 
O=C1O/C(=C\c2ccc(O)c(Br)c2)C(c2cc(Br)c(O)c(Br)c2)=C1C(=O)c1cc(Br)c(O)c(Br)c1 [CADIOLIDE D] | 1 µg/mL (≈ 1.26 µM) | inactive | 0.8 µg/mL (≈ 1.01 µM) | 1.6 µg/mL (≈ 2.01 µM) | 6.3 µg/mL (≈ 7.93 µM) | 6.3 µg/mL (≈ 7.93 µM) | 0.5 µg/mL (≈ 0.629 µM) | 0.25 µg/mL (≈ 0.315 µM) | 0.5 µg/mL (≈ 0.629 µM) | 0.25 µg/mL (≈ 0.315 µM) | inactive | 0.25 µg/mL (≈ 0.315 µM) | inactive | 0.5 µg/mL (≈ 0.629 µM) | 0.25 µg/mL (≈ 0.315 µM) |  |  |  | 
O=C1O/C(=C\c2cc(Br)c(O)c(Br)c2)C(c2ccc(O)c(Br)c2)=C1C(=O)c1cc(Br)c(O)c(Br)c1 [CADIOLIDE E] | 2 µg/mL (≈ 2.52 µM) | inactive | 6.3 µg/mL (≈ 7.93 µM) | 0.2 µg/mL (≈ 0.252 µM) | 3.1 µg/mL (≈ 3.9 µM) | 3.1 µg/mL (≈ 3.9 µM) | 2 µg/mL (≈ 2.52 µM) | 0.5 µg/mL (≈ 0.629 µM) | 1 µg/mL (≈ 1.26 µM) | 1 µg/mL (≈ 1.26 µM) | inactive | 0.25 µg/mL (≈ 0.315 µM) | inactive | 2 µg/mL (≈ 2.52 µM) | 4 µg/mL (≈ 5.03 µM) |  |  |  | 
CC12C[C@@]34C=CC(=O)[C@@](C)(CCC(=O)Nc5c(O)ccc(C(=O)O)c5O)C3[C@H](CC1C4)O2 (stereo partly drawn) [PLATENSIMYCIN] | 8 µg/mL (≈ 18.1 µM) |  |  |  |  |  | 4 µg/mL (≈ 9.06 µM) | 8 µg/mL (≈ 18.1 µM) | 8 µg/mL (≈ 18.1 µM) | 8 µg/mL (≈ 18.1 µM) |  | 8 µg/mL (≈ 18.1 µM) |  | 4 µg/mL (≈ 9.06 µM) | 4 µg/mL (≈ 9.06 µM) |  |  |  | 
O=C1C=C(c2cc(Br)c(O)c(Br)c2)/C(=C/c2cc(Br)c(O)c(Br)c2)O1 [RUBROLIDE A] | 8 µg/mL (≈ 13.4 µM) | inactive | 1.6 µg/mL (≈ 2.69 µM) | 1.6 µg/mL (≈ 2.69 µM) | 1.6 µg/mL (≈ 2.69 µM) | 3.1 µg/mL (≈ 5.2 µM) | 4 µg/mL (≈ 6.71 µM) | 8 µg/mL (≈ 13.4 µM) | 8 µg/mL (≈ 13.4 µM) | 8 µg/mL (≈ 13.4 µM) | inactive | 8 µg/mL (≈ 13.4 µM) | inactive | 4 µg/mL (≈ 6.71 µM) | 4 µg/mL (≈ 6.71 µM) |  |  |  | 
O=C1C=C(c2ccc(O)c(Br)c2)/C(=C/c2cc(Br)c(O)c(Br)c2)O1 [RUBROLIDE J] | 2 µg/mL (≈ 3.87 µM) | inactive | 0.8 µg/mL (≈ 1.55 µM) | 6.3 µg/mL (≈ 12.2 µM) | 1.6 µg/mL (≈ 3.09 µM) | 3.1 µg/mL (≈ 6 µM) | 2 µg/mL (≈ 3.87 µM) | 2 µg/mL (≈ 3.87 µM) | 4 µg/mL (≈ 7.74 µM) | 2 µg/mL (≈ 3.87 µM) | inactive | 2 µg/mL (≈ 3.87 µM) | inactive | 2 µg/mL (≈ 3.87 µM) | 1 µg/mL (≈ 1.93 µM) |  |  |  | 
COc1ccc(C=C2OC(=O)C=C2c2cc(Br)c(O)c(Br)c2)cc1 [RUBROLIDE P] | > 32 µg/mL | inactive | 50 µg/mL (≈ 111 µM) | 6.3 µg/mL (≈ 13.9 µM) | 50 µg/mL (≈ 111 µM) | > 50 µg/mL | > 32 µg/mL | > 32 µg/mL | > 32 µg/mL | > 32 µg/mL | inactive | > 32 µg/mL | inactive | > 32 µg/mL | > 32 µg/mL |  |  |  | 
CN[C@H](CC(C)C)C(=O)N[C@H]1C(=O)N[C@@H](CC(N)=O)C(=O)N[C@H]2C(=O)N[C@H]3C(=O)N[C@H](C(=O)N[C@H](C(=O)O)c4cc(O)cc(O)c4-c4cc3ccc4O)[C@H](O)c3ccc(c(Cl)c3)Oc3cc2cc(c3O[C@@H]2O[C@H](CO)[C@@H](O)[C@H](O)[C@H]2O[C@H]2C[C@](C)(N)[C@H](O)[C@H](C)O2)Oc2ccc(cc2Cl)[C@H]1O [VANCOMYCIN] |  |  |  |  |  |  | 0.25 µg/mL (≈ 0.173 µM) |  |  |  |  | 0.25 µg/mL (≈ 0.173 µM) |  |  | < 0.13 µg/mL |  |  |  | 
GENTAMICIN |  |  |  |  |  |  |  |  |  |  |  |  |  |  |  | < 0.02 µg/mL | 1.6 µg/mL | 0.05 µg/mL | < 0.02 µg/mL

From ChEMBL document CHEMBL2203068, “Antibacterial butenolides from the Korean tunicate Pseudodistoma antinboja” (2012)
